Experimental data published in paper PMC3167688 (Nuclear medicine and biology, 2009).

What was measured:
[1] = Baboon arterial plasma analysis of unmetabolized radiotracer during PET; type: in vivo
[2] = system: Histone Deacetylase in the baboon brain; assay: Baboon brain PET imaging with graphical analysis; type: in vivo; settings: for average reduction in Vd of [^18F]FAHA: comparison of 0.5 and 0.25 mg/kg
tumor xenografts = settings: cited from earlier work
HDAC = settings: cited from earlier work
[3] = cited from earlier work
Log D = type: physicochemical
plasma proteins = assay: Plasma protein binding; type: in vitro ADME
[4] = Compartment modelling of [^18F]FAC uptake in baboon brain; type: in vivo; settings: one animal; fixed for all four studies
How it was run: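 Two baboons. Arterial blood was sampled every 5 s for 2 min, then at longer intervals, centrifuged, and plasma counted. Brain time-activity curves from studies with the injected labelled metabolite were fitted with one- and two-compartment models. Fitted rate constants were fixed across studies to estimate metabolite brain uptake from peripheral radiotracer metabolism, using the metabolite fraction of arterial plasma input.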

Plasma protein binding = type: in vitro ADME; settings: plasma
[5] = In vitro whole blood and plasma incubation, radio-TLC; type: in vitro ADME, baboon
How it was run: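 Arterial whole blood or plasma (0.5 ml) came from one baboon 1 h after HDAC-inhibitor pretreatment (0.25 mg/kg), just before radiotracer dosing. Radiotracer was added at room temperature. Percent intact radiotracer was measured by radio-TLC after 10, 20 and 30 min.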

[6] = Stability of [^18F]FAHA in medium alone; type: in vitro ADME; settings: incubated in medium alone; no detection of [^18F]FAC

## O=C(CCCCCCC(=O)Nc1ccccc1)NO [SAHA, suberanilohydroxamic acid]
[1]; SAHA 0.25, 0.5, 1.0 mg/kg iv, dose dependent manner
  effect on rate of metabolism of [^18F]FAHA in baboon plasma: decrease the rate of metabolism
[2]; 0.25 mg/kg, Brooke
  average % reduction in Vd of [^18F]FAHA: 12 ± 12%
[2]; 0.25 mg/kg, Lulu
  average % reduction in Vd of [^18F]FAHA: 25 ± 8%
[2]; 0.25 mg/kg
  average reduction in Vd of [^18F]FAHA: 25± 5%
[2]; 0.5 mg/kg
  average reduction in Vd of [^18F]FAHA: 30± 9%
[2]; 1 mg/kg, Brooke, averaged over all 6 ROIs (excluding global)
  average % reduction in Vd of [^18F]FAHA: 43 ± 7%
[2]; 1 mg/kg, Lulu, averaged over all 6 ROIs (excluding global)
  average % reduction in Vd of [^18F]FAHA: 52 ± 8%
Tumor xenografts; rodent tumor xenograft study
  effect on [^18F]FAHA radiotracer uptake: inhibit radiotracer uptake
HDAC; rat brain study
  effect on [^18F]FAHA radiotracer uptake: inhibit radiotracer uptake
[3]
  clinical doses well tolerated: > 5 mg/kg

## O=C(O)C[18F] [[^18F]FAC, [^18F]fluoroacetate]
Log D
  logD: 0.70
Plasma proteins
  % of activity unbound to plasma proteins: 57.2%
[4]
  K1 (2 compartment model, brain uptake of metabolite): 0.018 ml/min/cc
  k2 (2 compartment model): 0.04 min⁻¹
  k3 (2 compartment model): 0.008 min⁻¹
  k4 (2 compartment model): .003 min⁻¹

## O=C(C[18F])NCCCCCC(=O)Nc1ccccc1 [[^18F]FAHA, 6-([^18F]fluoroacetamido)-1-hexanoicanilide]
Plasma protein binding
  fraction unbound: 0.539 ± 0.0176
[1]; animal 1, Baseline, 1min after bolus injection
  % Unmetabolized [^18F]FAHA in baboon plasma: 45%
[1]; animal 1, Baseline, 5min
  % Unmetabolized [^18F]FAHA in baboon plasma: 2%
[1]; animal 1, Baseline, 10min
  % Unmetabolized [^18F]FAHA in baboon plasma: 1%
[1]; animal 1, SAHA 0.25mg/kg iv 1 hour before, 1min
  % Unmetabolized [^18F]FAHA in baboon plasma: 84%
[1]; animal 1, SAHA 0.25mg/kg iv 1 hour before, 2min
  % Unmetabolized [^18F]FAHA in baboon plasma: 35%
[1]; animal 1, SAHA 0.25mg/kg iv 1 hour before, 5min
  % Unmetabolized [^18F]FAHA in baboon plasma: 10%
[1]; animal 1, SAHA 0.25mg/kg iv 1 hour before, 10min
  % Unmetabolized [^18F]FAHA in baboon plasma: 6%
[1]; animal 1, SAHA 0.5mg/kg iv 1 hour before, 1min
  % Unmetabolized [^18F]FAHA in baboon plasma: 78%
[1]; animal 1, SAHA 0.5mg/kg iv 1 hour before, 2min
  % Unmetabolized [^18F]FAHA in baboon plasma: 39%
[1]; animal 1, SAHA 0.5mg/kg iv 1 hour before, 5min
  % Unmetabolized [^18F]FAHA in baboon plasma: 14%
[1]; animal 1, SAHA 0.5mg/kg iv 1 hour before, 10min
  % Unmetabolized [^18F]FAHA in baboon plasma: 7%
[1]; animal 1, SAHA 1.0mg/kg iv 1 hour before, 1min
  % Unmetabolized [^18F]FAHA in baboon plasma: 86%
[1]; animal 1, SAHA 1.0mg/kg iv 1 hour before, 2min
  % Unmetabolized [^18F]FAHA in baboon plasma: 34%
[1]; animal 1, SAHA 1.0mg/kg iv 1 hour before, 5min
  % Unmetabolized [^18F]FAHA in baboon plasma: 22%
[1]; animal 1, SAHA 1.0mg/kg iv 1 hour before, 10min
  % Unmetabolized [^18F]FAHA in baboon plasma: 10%
[1]; animal 2, Baseline, 1min
  % Unmetabolized [^18F]FAHA in baboon plasma: 52%
[1]; animal 2, Baseline, 2min
  % Unmetabolized [^18F]FAHA in baboon plasma: 6%
[1]; animal 2, Baseline, 5min
  % Unmetabolized [^18F]FAHA in baboon plasma: 2%
[1]; animal 2, Baseline, 10min
  % Unmetabolized [^18F]FAHA in baboon plasma: 1%
[1]; animal 2, SAHA 0.25mg/kg iv 1 hour before, 1min
  % Unmetabolized [^18F]FAHA in baboon plasma: 87%
[1]; animal 2, SAHA 0.25mg/kg iv 1 hour before, 2min
  % Unmetabolized [^18F]FAHA in baboon plasma: 49%
[1]; animal 2, SAHA 0.25mg/kg iv 1 hour before, 5min
  % Unmetabolized [^18F]FAHA in baboon plasma: 11%
[1]; animal 2, SAHA 0.25mg/kg iv 1 hour before, 10min
  % Unmetabolized [^18F]FAHA in baboon plasma: 5%
[1]; animal 2, SAHA 0.5mg/kg iv 1 hour before, 1min
  % Unmetabolized [^18F]FAHA in baboon plasma: 78%
[1]; animal 2, SAHA 0.5mg/kg iv 1 hour before, 2min
  % Unmetabolized [^18F]FAHA in baboon plasma: 50%
[1]; animal 2, SAHA 0.5mg/kg iv 1 hour before, 5min
  % Unmetabolized [^18F]FAHA in baboon plasma: 14%
[1]; animal 2, SAHA 0.5mg/kg iv 1 hour before, 10min
  % Unmetabolized [^18F]FAHA in baboon plasma: 6%
[1]; animal 2, SAHA 1.0mg/kg iv 1 hour before, 1min
  % Unmetabolized [^18F]FAHA in baboon plasma: 85%
[1]; animal 2, SAHA 1.0mg/kg iv 1 hour before, 5min
  % Unmetabolized [^18F]FAHA in baboon plasma: 26%
[1]; animal 2, SAHA 1.0mg/kg iv 1 hour before, 10min
  % Unmetabolized [^18F]FAHA in baboon plasma: 20%
[2]; TACs in the same baboon
  peak brain uptake relative to [^18F]FAC: more than five times greater
[5]; Blood-post (1h after SAHA administration, 0.25 mg/kg), time 10
  % Unmetabolized [^18F]FAHA after incubation in vitro (radio-TLC): 16%
[5]; Blood-post, time 20
  % Unmetabolized [^18F]FAHA after incubation in vitro (radio-TLC): 0%
[5]; Blood-post, time 30
  % Unmetabolized [^18F]FAHA after incubation in vitro (radio-TLC): 0%
[5]; Blood-pre (before SAHA pretreatment), time 10, room temperature
  % Unmetabolized [^18F]FAHA after incubation in vitro (radio-TLC): 13%
[5]; Blood-pre, time 20
  % Unmetabolized [^18F]FAHA after incubation in vitro (radio-TLC): 0%
[5]; Blood-pre, time 30
  % Unmetabolized [^18F]FAHA after incubation in vitro (radio-TLC): 0%
[5]; Plasma-post (1h after SAHA administration), time 10
  % Unmetabolized [^18F]FAHA after incubation in vitro (radio-TLC): 96%
[5]; Plasma-post, time 20
  % Unmetabolized [^18F]FAHA after incubation in vitro (radio-TLC): 96%
[5]; Plasma-post, time 30
  % Unmetabolized [^18F]FAHA after incubation in vitro (radio-TLC): 94%
[5]; Plasma-pre (before SAHA pretreatment), time 10
  % Unmetabolized [^18F]FAHA after incubation in vitro (radio-TLC): 98%
[5]; Plasma-pre, time 20
  % Unmetabolized [^18F]FAHA after incubation in vitro (radio-TLC): 94%
[5]; Plasma-pre, time 30
  % Unmetabolized [^18F]FAHA after incubation in vitro (radio-TLC): 94%
[6]
  stability in medium alone: stable up to 2 h
Tumor xenografts; between 30–60 min post-injection
  tumor to muscle ratios: 2.2–2.4
Tumor xenografts; peak at 30 min, rats implanted with carcinoma cells
  peak uptake in tumor xenografts: 0.43 %ID/g
HDAC
  peak uptake in rat brain: 0.44 % ID/g
